Experimental data pooled from the literature.
LCK: Tyrosine-protein kinase Lck (LCK, Homo sapiens, UniProt P06239)
ALPI: Intestinal-type alkaline phosphatase (ALPI, Bos taurus, UniProt P19111)
GRM2: Metabotropic glutamate receptor 2 (GRM2, Homo sapiens, UniProt Q14416)
EPHX2: Bifunctional epoxide hydrolase 2 (EPHX2, Homo sapiens, UniProt P34913)
Maob: Amine oxidase [flavin-containing] B (Maob, Rattus norvegicus, UniProt P19643)
RET: Proto-oncogene tyrosine-protein kinase receptor Ret (RET, Homo sapiens, UniProt P07949)
NMUR1: Neuromedin-U receptor 1 (NMUR1, Homo sapiens, UniProt Q9HB89)
JAK2: Tyrosine-protein kinase JAK2 (JAK2, Homo sapiens, UniProt O60674)

Structure (SMILES)	target	assay	conditions	IC50 [µM]
CNC(=O)c1cc2c(Oc3ccc(NC(=O)C4(C(=O)Nc5ccc(F)cc5)CC4)cc3)ccnc2cc1OC	LCK	enzyme activity, inhibitor, radiometric		0.012
Cc1ccc(C(=O)Nc2ccc(Oc3cc4cnn(C)c4cc3-c3cn[nH]c3)c(F)c2)c(=O)n1-c1ccc(F)cc1	Proto-oncogene tyrosine-protein kinase receptor Ret (RET, Homo sapiens, UniProt P07949, C634W)	phosphorylation in cells, inhibitor, western blot		2
O=C1NC2=C(C(=O)N(Cc3ccc(F)cc3)C2)C(c2ccc(O)cc2)N1 (stereo not shown)	ALPI	enzyme activity, inhibitor, absorbance		4.76
COc1ccc(-c2cc(C(N)=O)ncc2OCc2ccnc(OC)c2)c(F)c1	GRM2	ion flux, antagonist		0.135
CC12CC3CC(C1)CC(NC(=O)Nc1ccccc1F)(C3)C2	EPHX2	enzyme activity, inhibitor, fluorescence		0.0015
Cn1ccc(COc2cnc(C(N)=O)cc2-c2ccc(F)cc2)n1	GRM2	ion flux, antagonist		0.058
O=C1NC2=C(C(=O)N(c3ccc(F)cc3)C2)C(c2ccc(O)cc2)N1 (stereo not shown)	ALPI	enzyme activity, inhibitor, absorbance		2.5
CNc1nc(C)nc(N[C@H]2CCC[C@@H](C(=O)NCc3ccc(C#N)cc3C(F)(F)F)C2)n1	EPHX2	enzyme activity, inhibitor		0.0004
CC(=NN=C1CS(=O)(=O)N(C)c2ccccc21)c1sccc1C	Maob	enzyme activity, inhibitor, fluorescence		2.38
COc1ccc(-c2cc(C(N)=O)ncc2OCc2cn(C)cn2)c(F)c1	GRM2	ion flux, antagonist		0.092
CC(C)(C)n1nc(-c2ccc3nc(OC4CC4)ccc3c2)c(C(N)=O)c1N	Mitogen-activated protein kinase kinase kinase 10 (MAP3K10, Homo sapiens, UniProt Q02779)	cell-free assay		> 10
Cc1ccc2cc(C=NN=C3CS(=O)(=O)N(C)c4ccccc43)c(Cl)nc2c1	Maob	enzyme activity, inhibitor, fluorescence		1.05
Cc1cnc(-c2ccc(-c3ccc(NC(=O)Nc4c(F)cc(F)cc4F)cc3F)c3c2C(=O)NC3)[nH]1	RET	enzyme activity, inhibitor		0.0148
COc1ccc(-c2cc(C(N)=O)ncc2OCc2ccn(C)n2)c(F)c1	GRM2	ion flux, antagonist		0.021
CC(C)C[C@H](NC(=O)[C@H](Cc1ccccc1)NC(=O)[C@H](Cc1ccc(O)cc1)NC(=O)CNC(=O)[C@H](CCCNC(=N)N)NC(=O)[C@H](CO)NC(=O)[C@H](CCC(N)=O)NC(=O)[C@H](CO)NC(=O)[C@H](C)NC(=O)[C@H](Cc1ccccc1)NC(=O)[C@@H]1CCCN1C(=O)[C@H](CO)NC(=O)[C@H](CCC(N)=O)NC(=O)[C@H](Cc1ccccc1)NC(=O)[C@H](CCC(=O)O)NC(=O)[C@H](CCC(=O)O)NC(=O)[C@H](CC(=O)O)NC(=O)[C@@H](NC(=O)[C@H](CCCNC(=N)N)NC(=O)[C@@H](N)Cc1ccccc1)C(C)C)C(=O)N[C@@H](Cc1ccccc1)C(=O)N[C@@H](CCCNC(=N)N)C(=O)N1CCC[C@H]1C(=O)N[C@@H](CCCNC(=N)N)C(=O)N[C@@H](CC(N)=O)C(N)=O	NMUR1	ligand displacement, radioligand		0.000107
CCCCCCCCN1CC2=C(C1=O)C(c1ccccc1O)NC(=O)N2 (stereo not shown)	ALPI	enzyme activity, inhibitor, absorbance		8.71
CCC(CC12CC3CC(CC(C3)C1)C2)NC(=O)Nc1ccccc1F (stereo not shown)	EPHX2	enzyme activity, inhibitor, fluorescence		0.631
O=C(Cc1ccc(Nc2ncnc3[nH]ccc23)cc1)Nc1ccc(F)c(Cl)c1	RET	enzyme activity, inhibitor, mobility shift		> 20
Nc1nc(NCc2ccccc2CO)c2[nH]cnc2n1	Methylated-DNA--protein-cysteine methyltransferase (MGMT, Homo sapiens, UniProt P16455)	enzyme activity, inhibitor	30 min	> 1000

Structure (SMILES)	target	assay	conditions	IC50 [µM]
COc1ccc(-c2cc(C(N)=O)ncc2OCc2ccc(F)nc2)c(F)c1	GRM2	ion flux, antagonist		0.074
COc1ccc(-c2nsc(NC(=O)[C@@H]3C[C@H]3C)c2C)cc1	GRM2	calcium signal, antagonist		> 12.5
CC(C)C[C@H](NC(=O)[C@H](Cc1ccccc1)NC(=O)[C@@H](N)Cc1ccc(O)cc1)C(=O)N[C@@H](Cc1ccccc1)C(=O)N[C@@H](CCCNC(=N)N)C(=O)N1CCC[C@H]1C(=O)N[C@@H](CCCNC(=N)N)C(=O)N[C@@H](CC(N)=O)C(N)=O	NMUR1	ligand displacement, radioligand		0.000661
O=C1NC2=C(C(=O)N(c3ccc(Cl)cc3)C2)C(c2ccccc2O)N1 (stereo not shown)	ALPI	enzyme activity, inhibitor, absorbance		2.94
CC(=NN=C1CS(=O)(=O)N(C)c2ccccc21)c1sccc1Br	Maob	enzyme activity, inhibitor, fluorescence		3.82
O=C1NC2=C(C(=O)N(Cc3ccc(Cl)cc3)C2)C(c2ccc(O)cc2)N1 (stereo not shown)	ALPI	enzyme activity, inhibitor, absorbance		5.35
Cc1ccc2nc(Cl)c(C=NN=C3CS(=O)(=O)N(C)c4ccccc43)cc2c1	Maob	enzyme activity, inhibitor, fluorescence		1.43
Oc1c2ccccc2c2c3c(cccc13)N=N2	JAK2	enzyme activity, inhibitor		0.736
CN(C)CC#Cc1ccc2[nH]c3c(c2c1)-c1nc(N)ncc1CCC3	Dual specificity mitogen-activated protein kinase kinase 4 (MAP2K4, Homo sapiens, UniProt P45985)	enzyme activity, inhibitor, radiometric		> 10
COc1ccc2c(Oc3ccc4c(C(=O)Nc5ccccc5N)cccc4c3)ccnc2c1	LCK	enzyme activity, inhibitor		> 0.5
O=C(CCCCCCCCc1ccc(O)c(O)c1)c1c(O)cccc1O	EPHX2	enzyme activity, inhibitor, fluorescence		25.9
CC1=C(CC(=O)O)c2cc(F)ccc2/C1=C\c1ccc([S+](C)[O-])cc1 (stereo not shown)	Aldo-keto reductase family 1 member B1 (AKR1B1, Homo sapiens, UniProt P15121)	enzyme activity, inhibitor, absorbance	pH 6.2	0.3
COc1ccc(N2CC3=C(C2=O)C(c2ccc(O)cc2)NC(=O)N3)cc1 (stereo not shown)	ALPI	enzyme activity, inhibitor, absorbance		9.43
COc1ccc(-c2cc(C(N)=O)ncc2OCc2ccnc(C)c2)c(F)c1	GRM2	ion flux, antagonist		0.059
CC(=NN=C1CS(=O)(=O)N(C)c2ccccc21)c1ccc([N+](=O)[O-])s1	Maob	enzyme activity, inhibitor, fluorescence		1.25
O=c1cc(-c2ccc(O)c(-c3c(O)cc(O)c4c(=O)cc(-c5ccc(O)cc5)oc34)c2)oc2cc(O)cc(O)c12	JAK2	enzyme activity, inhibitor		5
COc1ccc2cc(C=NN=C3CS(=O)(=O)N(C)c4ccccc43)c(Cl)nc2c1	Maob	enzyme activity, inhibitor, fluorescence		2.22
CC12CC3(C)CC(C)(C1)CC(NC(=O)Nc1ccccc1F)(C2)C3	EPHX2	enzyme activity, inhibitor, fluorescence		0.0943
